Compound activity from PubChem.
DENV2 CPE – protects cells from dengue virus 2 cytopathic effect. DENV2-infected cells, cytopathic effect rescue, plate reader. CPE inhibition, % at 9.99 µM. AID 651640. 1.7% of 350,000 active; in the data active means CPE inhibition above about 20%, passing the limit was not always enough; inconclusive means no clear call, values can overlap the other calls; tested in BHK-21 cells;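 further: 0% = median of neutral control wells and 100% = median of positive control wells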
FGF22 binding – FGF22 (human) thermal shift binding. activity (Tm shift, normalised), % at 9.99 µM. 1.5% of 340,000 active. AID 651658. recombinant FGF22 thermal shift, SYPRO orange fluorescence; percent of sucrose octasulfate shift, DMSO zero. Q9HCT0;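 active means mean Tm shift, scaled 0 neutral to 100 positive control, at about 1.3% or above, every replicate too, limit read from the data; inconclusive means no clear call, values can overlap the other calls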
Target sequence (Q9HCT0 whole entry, looked up): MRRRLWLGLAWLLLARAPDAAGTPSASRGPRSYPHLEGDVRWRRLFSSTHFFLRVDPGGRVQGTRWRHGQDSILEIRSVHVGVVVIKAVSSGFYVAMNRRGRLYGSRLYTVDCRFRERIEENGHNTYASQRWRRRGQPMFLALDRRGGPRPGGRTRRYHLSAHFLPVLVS
SIRT5 inh – inhibitors of human sirtuin-5 desuccinylase | 1.1% of 330,000 active | Q9NXA8 | AID 652115 | inhibition, % at 15 µM | Purified SirT5, succinyl-peptide AMC, trypsin-coupled fluorescence; in the data active means inhibition above about 15%; inconclusive means no clear call, values can overlap the other calls
Target sequence (Q9NXA8 whole entry, looked up): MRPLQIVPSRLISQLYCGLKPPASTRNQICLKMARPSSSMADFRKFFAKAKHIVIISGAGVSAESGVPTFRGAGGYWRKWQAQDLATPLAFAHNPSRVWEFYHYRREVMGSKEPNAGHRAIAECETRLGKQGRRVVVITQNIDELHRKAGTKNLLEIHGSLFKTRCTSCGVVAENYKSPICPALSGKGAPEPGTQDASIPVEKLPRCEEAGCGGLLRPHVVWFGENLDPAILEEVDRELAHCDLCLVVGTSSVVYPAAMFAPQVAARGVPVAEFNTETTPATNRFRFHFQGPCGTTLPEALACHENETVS
Xi reactivation – activators of X-chromosome reactivation in mouse fibroblasts | activation, % at 7.58 µM | 0.055% of 360,000 active | XiGFP mouse fibroblasts, % GFP-positive cells imaging, 3 d; cells co-treated with 5-aza-dC sensitizer; scaled so ellipticine positive control = 100%;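 active means mean normalized replicate activation at least 10% and every replicate at or above 10%; inconclusive means only one of the two criteria met; inactive means mean below 10% and not all replicates reach 10%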;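 further: 0% = median of on-plate neutral control wells and 100% = ellipticine 6 µM median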
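Material: XiGFP fibroblasts, SV40-immortalized; Buffer or medium: DMEM containing 5-aza-dC; Compound dosing: single point; Times: 3 days compound exposure.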
FN deposition inh – fibronectin deposition inhibition; AH1F fibroblasts, Alexa488-fibronectin deposition fluorescence, overnight; inhibition, % at 12.6 µM; 0.086% of 350,000 active;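 active means mean inhibition across replicates of 30% or more, regardless of how many single replicates reach that level; inconclusive means mean under 30% yet at least half of replicates reach 30%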;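 further: positive control wells lacked labelled fibronectin entirely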
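Material: AH1F fibroblast monolayer depositing Alexa488-labelled fibronectin into matrix / Amount: 10000 AH1F cells per well / Signal: fluorescence 485/525 nm / Medium: DMEM, 2% serum / Compound: single dose, pinned / Incubation: 1 h cell adhesion before compound, then overnight fibronectin incubation / Reagent: Alexa488-FN, 24 nM final / Read-out: inhibition of fibronectin deposition signal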
ARNT-TACC3 inh – ARNT/TACC3 interaction disruption | inhibition, % at 9.99 µM | Q9Y6A5 | 0.66% of 390,000 active | AID 623870 | AlphaScreen His-ARNT PAS-B/GST-TACC3 binding, luminescence; TACC3 fragment carries E629A point mutation;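 active means mean inhibition of replicates at least 50% and at least half of replicates each reaching 50%; inconclusive means half or more replicates reach 50% but mean below 50%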;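 further: 0% = complete ARNT plus TACC3 wells and 100% = ARNT alone without TACC3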
Starred values were filed as active, the others as inactive; u = inconclusive; x = no result shown; ! = not confirmed by another sample. This is a sample that favours compounds with a hit; in the whole collection about 3.8% have one here.

SMILES | DENV2 CPE | FGF22 binding | SIRT5 inh | Xi reactivation | FN deposition inh | ARNT-TACC3 inh
COc1ccc(OC)c(NC(=O)COC(=O)C2CCCCC2)c1 | -1 | 44* | x | 0 | -5 | -5
CO[C@H]1CN(C)C(=O)c2ccc(NC(C)=O)cc2OC[C@H](C)N(Cc2cccc(F)c2)C[C@@H]1C | 11 | 0 | 1 | 0 | -2 | x
CCc1nnc(SCC(=O)N2CCCc3ccccc32)nc1CC | x | x | x | x | -2 | -9
O=S(=O)(c1cccs1)N1CCCCN2[C@H](CO)[C@H](c3ccc(C4=CCCCC4)cc3)[C@@H]2C1 | -8 | -1 | 18* | x | x | -6
CC(C)(C)OC(=O)N1CCC[C@H]1C(=O)NCc1ccc(Cl)cc1Cl | 4 | 65* | -4 | 0 | -5 | -6
CO[C@@H]1CN(C)C(=O)c2cc(NC(=O)c3ccc(Oc4ccccc4)cc3)ccc2OC[C@@H](C)NC[C@@H]1C | 6 | 0 | 0 | 0 | 9 | 4
COc1ccc(NC(=O)N(C)C[C@@H]2Oc3ccc(NC(=O)Cc4ccccc4)cc3C(=O)N([C@@H](C)CO)C[C@H]2C)cc1 | 12 | 0 | -4 | 0 | -3 | 1
C[C@@H]1CN([C@@H](C)CO)C(=O)Cc2cc(NS(=O)(=O)c3ccccc3)ccc2O[C@@H]1CN(C)S(C)(=O)=O | 24* | 0 | 1 | 0 | x | -6
CC(C)(C)c1nnc2sc(SCC(=O)c3ccccc3)nn2c1=O | x | x | x | x | x | -3
O=C(NCCNC(=O)c1ccc(-c2cc(Cl)ccc2Cl)o1)c1cnccn1 | 4 | 44* | x | 1 | 4 | x
O=C1OC(c2ccccc2)(N(Nc2ccccc2)c2ccccc2)c2ccccc21 (centres undefined) | 24* | 0 | -3 | 0 | 0 | x
O=C(c1ccc2c(c1)OCO2)N1CC(=O)N2[C@H](CO)[C@H](c3ccc(-c4ccccc4)cc3)[C@@H]2C1 | 49* | x | 4 | 0 | x | x
Cc1ccc(S(=O)(=O)NCCC(=O)Nc2ccc(Cl)c(Cl)c2)cc1C | 4 | 47* | -2 | 0 | 10 | 35
CC(OC(=O)CNC(=O)c1ccccc1F)C(=O)Nc1nc(-c2ccccc2)cs1 (centres undefined) | x | x | x | 0 | 1 | 6
Cc1noc(C)c1S(=O)(=O)Nc1ccc2c(c1)C(=O)N([C@H](C)CO)C[C@H](C)[C@H](CN(C)C(=O)Nc1ccccc1)OCCCC[C@@H](C)O2 | 89* | 0 | 5 | 0 | -12 | -8
CC(=O)N1CC(=O)N2[C@@H](CO)[C@H](c3ccc(-c4ccncc4)cc3)[C@@H]2C1 | x | x | x | 0 | x | x
COCCNC(=O)c1cc2sc3ccccc3c2s1 | x | x | x | x | -9 | -4
CCS(=O)(=O)Nc1ccc2c(c1)C(=O)N(C)[C@@H]1CC[C@@H](CC(=O)NCc3ccc(OC)cc3)O[C@H]1CO2 | 16 | 0 | -3 | 0 | -11 | -7
Cc1ccc(N2NC(=O)/C(=C/c3ccc(-c4ccc(Cl)c(C(=O)O)c4)o3)C2=O)cc1C | -3 | 0 | 1 | 0 | -3 | -7
CC(C)NC(=O)Nc1cccc2c1O[C@H](CN(C)C(=O)Nc1ccccc1)[C@@H](C)CN([C@@H](C)CO)C2=O | 48* | 0 | 0 | 0 | -11 | 7
O=C(CNC(=O)c1cccs1)N/N=C/c1ccc(O)cc1O | -1 | 0 | 1 | 0 | x | 70*
NC(=S)NNc1cccc2cccnc12 | -11 | 0 | 9 | 0 | 6 | 65*
C/C=C/c1ccc([C@@H]2[C@@H](CO)N(C(=O)C3CC3)[C@H]2CN(C)C(=O)CC)cc1 | 1 | 0 | 4 | 0 | x | 1
C/C=C/c1cnc2c(c1)C(=O)N([C@H](C)CO)C[C@H](C)[C@@H](CN(C)S(=O)(=O)c1ccc(OC)cc1)O2 | -5 | 0 | -1 | 1 | x | -2
COc1ccc(C(CNC(=O)c2cccc(S(=O)(=O)N3CCc4ccccc43)c2)N(C)C)cc1 (centres undefined) | 0 | 43* | x | 0 | -3 | 6
SMILES | DENV2 CPE | FGF22 binding | SIRT5 inh | Xi reactivation | FN deposition inh | ARNT-TACC3 inh
Nc1ccc2c(c1)C(=O)c1cc(N)c(Cl)cc1-2 | 6 | 43* | x | 0 | -6 | 4
CCN(C(=O)CSc1nnc(NCc2ccccc2)s1)C1CCS(=O)(=O)C1 (centres undefined) | -1 | 43* | -3 | 0 | 1 | 4
O=C(c1cnccn1)N1CC(=O)N2[C@H](CO)[C@H](c3ccc(C#CC4CC4)cc3)[C@@H]2C1 | 1 | x | 2 | 0 | -2 | x
C[C@H]1CN([C@@H](C)CO)C(=O)c2c(c3ccccc3n2C)-c2ccccc2CO[C@H]1CN(C)Cc1ccccc1 | 1 | x | 19* | 0 | -1 | x
CC(=O)N(C)C[C@@H]1Oc2ncc(C#CC(C)(C)O)cc2C(=O)N([C@H](C)CO)C[C@H]1C | -9 | 1 | 3 | -1 | 0 | -7
COc1ccc2[nH]c3c(=O)n(Cc4ccc(C(=O)N5CCC(C(N)=O)CC5)cc4)c(=S)[nH]c3c2c1 | 3 | 43* | -2 | 0 | 0 | 3
C[C@@H]1CN([C@H](C)CO)C(=O)c2cc(NS(=O)(=O)c3ccc(Cl)cc3)ccc2O[C@@H](C)CCCCO[C@H]1CN(C)S(=O)(=O)c1ccc(Cl)cc1 | 54* | 0 | x | 0 | -15 | -4
COc1cc(NC(=O)CSc2ncnc3scc(-c4ccccc4)c23)c(C(=O)O)cc1OC | 4 | 43* | -3 | 0 | -1 | -10
CSc1ccc2c(c1)N(CCC1CCCCN1C)c1ccccc1S2 (centres undefined) | -8 | 0 | -5 | 0 | -1 | 58*!
COC(=O)c1nc(C(=O)OC)c(C(=O)OC)nc1C(=O)OC | x | x | x | x | x | -30
CCCNC(=O)[C@@H]1[C@@H](CO)[C@@H]2Cn3c(ccc(-c4cccc(OC)c4)c3=O)[C@H]1N2CCC | -3 | 0 | -7 | 0 | x | -6
CCN1CCN(C(=S)c2ccc(OC)cc2)CC1 | -3 | 43* | 1 | 0 | -1 | 11
CCCNC(=O)N[C@H]1C=C[C@@H](CC(=O)NCCc2ccccc2)O[C@H]1CO | x | x | x | 1 | 1 | x
Cc1noc(C)c1S(=O)(=O)Nc1ccc2c(c1)C(=O)N([C@@H](C)CO)C[C@@H](C)[C@@H](CN(C)C(=O)Nc1ccccc1)OCCCC[C@@H](C)O2 | 95* | -1 | -1 | 0 | -1 | -5
O=C(C[C@H]1CC[C@@H]2[C@H](COC[C@@H](O)CN2S(=O)(=O)c2cccc(F)c2)O1)NCCCN1CCOCC1 | 4 | 0 | 2 | 0 | -6 | -4
Cc1ccc(S(=O)(=O)N2C[C@H]3n4c(=O)ccc(=O)n4C[C@H](OC(=O)NCc4ccco4)[C@@]3(O)C2)cc1 | -5 | 0 | 33* | 0 | 3 | x
c1cncc(-c2ccnc3ncnn23)c1 | 1 | 43* | -4 | 0 | 0 | 2
COc1cccc(C(=O)Nc2ccc3c(c2)C(=O)N(C)C[C@H](OC)[C@@H](C)CN(CCc2ccccc2)[C@H](C)CO3)c1 | -1 | 0 | 20* | 0 | 6 | -1
C[C@@H]1CCCCO[C@H](CN(C)C(=O)Nc2ccc(C(F)(F)F)cc2)[C@@H](C)CN([C@H](C)CO)C(=O)c2cc(NC(=O)Nc3ccc(F)cc3)ccc2O1 | -1 | 0 | 7 | 0 | -7 | 3
